Experimental data from ChEMBL document CHEMBL5724801, “EUbOPEN Chemogenomics Library - Multiplex” (2024).
“And” between values parts separate entries of the source, which are not always exact repeats. Identical values can stand only once.

Test system: HEK-293T
Experiment: Multiplex assay against HEK293T
Type: toxicity, cell-based
Conditions: human
Summary of the method: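 Live cells were stained at seeding with Hoechst33342, BioTracker Green Microtubule Cytoskeleton Dye, MitoTracker Red and Annexin V Alexa Fluor 680, then imaged on a CQ1 microscope at 37°C and 5% CO2 after compound addition. CellPathfinder machine-learning gating split cells into Hoechst high-intensity objects or normal cells. Normal cells were split into healthy, pyknosed or fragmented nuclei, and pyknosed cells into mitotic or apoptotic. Tubulin, mitochondrial-mass and membrane-permeability phenotypes are per cents of healthy-nucleus cells.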

[1] = 12 h, 1 µM, compound concentration 1 uM
[2] = 12 h, 10 µM, compound concentration 10 uM
[3] = 24 h, 1 µM, compound concentration 1 uM
[4] = 24 h, 10 µM, compound concentration 10 uM
[5] = 48 h, 1 µM, compound concentration 1 uM
[6] = 48 h, 10 µM, compound concentration 10 uM

CN(C)CCOc1ccc(/C(=C(/CCCO)c2ccccc2)c2ccc(O)cc2)cc1
Population Apoptotic (%) [1]: 11.33% and 11.76% | Population Fragmented Nuclei (%) [1]: 1.07% and 2.99% | Population Hoechst High Intensity Objects (%) [1]: 0% | Population Membrane Permeable-Phenotype (%) [1]: 0.91% and 0% | Population Mitochondria Different-Phenotype (%) [1]: 37.73% and 15.38% | Population Mitotic Cells (%) [1]: 88.67% and 88.24% | Population Normal (%) [1]: 100% | Population Pyknosed Nuclei (%) [1]: 40.11% and 81.44% | Total Cell Count [1]: 374 and 167 | Population Apoptotic (%) [2]: 12.57% and 17.97% | Population Fragmented Nuclei (%) [2]: 0.31% and 2.14% | Population Hoechst High Intensity Objects (%) [2]: 0% | Population Membrane Permeable-Phenotype (%) [2]: 0% | Population Mitochondria Different-Phenotype (%) [2]: 37.01% and 22.22% | Population Mitotic Cells (%) [2]: 87.43% and 82.03% | Population Normal (%) [2]: 100% | Population Pyknosed Nuclei (%) [2]: 59.87% and 91.43% | Population Tubulin-Different-Phenotype (%) [2]: 44.09% and 66.67% | Total Cell Count [2]: 319 and 140 | Population Apoptotic (%) [3]: 20.61% and 15.97% | Population Fragmented Nuclei (%) [3]: 0.56% and 3.01% | Population Healthy Nuclei (%) [3]: 68.54% and 25.3% | Population Hoechst High Intensity Objects (%) [3]: 0.37% and 0% | Population Membrane Permeable-Phenotype (%) [3]: 1.09% and 2.38% | Population Mitochondria Different-Phenotype (%) [3]: 18.85% and 28.57% | Population Mitotic Cells (%) [3]: 79.39% and 84.03% | Population Normal (%) [3]: 99.63% and 100% | Population Pyknosed Nuclei (%) [3]: 30.9% and 71.69% | Population Tubulin-Different-Phenotype (%) [3]: 22.68% and 21.43% | Population Apoptotic (%) [4]: 44.56% and 45.71% | Population Fragmented Nuclei (%) [4]: 1.1% and 3.91% | Population Hoechst High Intensity Objects (%) [4]: 0% | Population Membrane Permeable-Phenotype (%) [4]: 1.19% and 5.56% | Population Mitochondria Different-Phenotype (%) [4]: 45.83% and 33.33% | Population Mitotic Cells (%) [4]: 55.44% and 54.29% | Population Normal (%) [4]: 100% | Population Pyknosed Nuclei (%) [4]: 52.88% and 82.03% | Population Tubulin-Different-Phenotype (%) [4]: 79.76% and 72.22% | Total Cell Count [4]: 365 and 128 | Population Apoptotic (%) [5]: 11.64% and 29.47% | Population Fragmented Nuclei (%) [5]: 1.39% and 0.98% | Population Healthy Nuclei (%) [5]: 85.94% and 52.45% | Population Hoechst High Intensity Objects (%) [5]: 0.26% and 0% | Population Membrane Permeable-Phenotype (%) [5]: 6.57% and 1.87% | Population Mitochondria Different-Phenotype (%) [5]: 21.52% and 41.12% | Population Mitotic Cells (%) [5]: 88.36% and 70.53% | Population Normal (%) [5]: 99.74% and 100% | Population Apoptotic (%) [6]: 39.36% and 66.67% | Population Fragmented Nuclei (%) [6]: 0.98% and 2.22% | Population Hoechst High Intensity Objects (%) [6]: 1.92% and 1.46% | Population Membrane Permeable-Phenotype (%) [6]: 1.57% and 0% | Population Mitochondria Different-Phenotype (%) [6]: 81.82% and 77.78% | Population Mitotic Cells (%) [6]: 60.64% and 33.33% | Population Normal (%) [6]: 98.08% and 98.54% | Population Pyknosed Nuclei (%) [6]: 36.72% and 77.78%

O=C1[C@H](Cc2ccc(O)cc2)N2C(=O)CCN(C(=O)NCc3ccccc3)[C@H]2CN1Cc1cccc2ccccc12
Population Apoptotic (%) [1]: 44% and 46% | Population Fragmented Nuclei (%) [1]: 6% and 7% | Population Healthy Nuclei (%) [1]: 80% and 78% | Population Hoechst High Intensity Objects (%) [1]: 6% and 8% | Population Membrane Permeable-Phenotype (%) [1]: 0% | Population Mitochondria Different-Phenotype (%) [1]: 54% and 68% | Population Mitotic Cells (%) [1]: 55% and 53% | Population Normal (%) [1]: 93% and 91% | Population Pyknosed Nuclei (%) [1]: 12% and 13% | Population Tubulin-Different-Phenotype (%) [1]: 46% and 33% | Total Cell Count [1]: 374 and 259 | Population Apoptotic (%) [2]: 68% and 60% | Population Fragmented Nuclei (%) [2]: 5% | Population Healthy Nuclei (%) [2]: 74% and 82% | Population Hoechst High Intensity Objects (%) [2]: 11% and 14% | Population Membrane Permeable-Phenotype (%) [2]: 0% | Population Mitochondria Different-Phenotype (%) [2]: 90% and 93% | Population Mitotic Cells (%) [2]: 31% and 40% | Population Normal (%) [2]: 88% and 85% | Population Pyknosed Nuclei (%) [2]: 20% and 11% | Population Tubulin-Different-Phenotype (%) [2]: 76% and 67% | Total Cell Count [2]: 340 and 257 | Population Apoptotic (%) [3]: 23% and 55% | Population Fragmented Nuclei (%) [3]: 7% and 8% | Population Healthy Nuclei (%) [3]: 80% and 77% | Population Hoechst High Intensity Objects (%) [3]: 7% and 8% | Population Membrane Permeable-Phenotype (%) [3]: 0% | Population Mitochondria Different-Phenotype (%) [3]: 49% and 47% | Population Mitotic Cells (%) [3]: 76% and 45% | Population Normal (%) [3]: 92% and 91% | Population Pyknosed Nuclei (%) [3]: 11% and 14% | Population Tubulin-Different-Phenotype (%) [3]: 38% and 24% | Total Cell Count [3]: 470 and 305 | Population Apoptotic (%) [4]: 68% and 74% | Population Fragmented Nuclei (%) [4]: 7% and 9% | Population Healthy Nuclei (%) [4]: 75% and 77% | Population Hoechst High Intensity Objects (%) [4]: 11% and 14% | Population Membrane Permeable-Phenotype (%) [4]: 0% | Population Mitochondria Different-Phenotype (%) [4]: 94% and 95% | Population Mitotic Cells (%) [4]: 31% and 25% | Population Normal (%) [4]: 88% and 85% | Population Pyknosed Nuclei (%) [4]: 16% and 12% | Population Tubulin-Different-Phenotype (%) [4]: 65% and 70% | Total Cell Count [4]: 278 and 249 | Population Apoptotic (%) [5]: 30% and 50% | Population Fragmented Nuclei (%) [5]: 14% and 11% | Population Healthy Nuclei (%) [5]: 78% and 81% | Population Hoechst High Intensity Objects (%) [5]: 4% and 3% | Population Membrane Permeable-Phenotype (%) [5]: 0% | Population Mitochondria Different-Phenotype (%) [5]: 34% and 29% | Population Mitotic Cells (%) [5]: 69% and 50% | Population Normal (%) [5]: 95% and 96% | Population Pyknosed Nuclei (%) [5]: 6% and 7% | Population Tubulin-Different-Phenotype (%) [5]: 26% and 19% | Total Cell Count [5]: 730 and 472 | Population Apoptotic (%) [6]: 71% and 57% | Population Fragmented Nuclei (%) [6]: 8% and 11% | Population Healthy Nuclei (%) [6]: 79% and 73% | Population Hoechst High Intensity Objects (%) [6]: 10% and 20% | Population Membrane Permeable-Phenotype (%) [6]: 0% | Population Mitochondria Different-Phenotype (%) [6]: 94% and 88% | Population Mitotic Cells (%) [6]: 28% and 42% | Population Normal (%) [6]: 89% and 79% | Population Pyknosed Nuclei (%) [6]: 11% and 14% | Population Tubulin-Different-Phenotype (%) [6]: 63% and 72% | Total Cell Count [6]: 297 and 232
